# Tests used:
# Type in all cases: functional
# MDA-MB-231 [1] = assay: Growth inhibition of human MDA-MB-231 cells assessed as cell growth at 10 uM after 48 hrs by sulforhodamine B assay; settings: MDA-MB-231, 48 h, read-out: Activity
# Procedure, shortened: (§1)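 Single-dose NCI-60 screen: adherent cells in RPMI 1640 with 5% FBS were exposed to 10 µM for 48 h at 37 °C after a 24 h preincubation. They were fixed in situ with cold TCA (10% final), stained with 0.4% SRB in 1% acetic acid, solubilized in 10 mM Tris base, and read at 515 nm. Percent growth was taken relative to time-zero and control plates.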
# DU-145 = assay: Growth inhibition of human DU145 cells assessed as cell growth at 10 uM after 48 hrs by sulforhodamine B assay; settings: DU-145, 48 h, read-out: Activity
# Procedure, shortened: (§2)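 NCI-60 single-dose screen at 10 µM: cells in RPMI 1640 with 5% FBS, preincubated 24 h, then exposed 48 h at 37 °C. TCA fixation (16% final for suspension cells), SRB staining, absorbance 515 nm. Percent growth relative to time-zero and untreated control plates; negative values indicate cell kill.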
# SN12C = assay: Growth inhibition of human SN12C cells assessed as cell growth at 10 uM after 48 hrs by sulforhodamine B assay; settings: read-out: Activity
# Procedure, shortened: (§3)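 Single-dose NCI-60 test at 10 µM. Cells were grown in RPMI 1640 with 5% FBS and 2 mM L-glutamine, preincubated 24 h, with T0 plates TCA-fixed. Exposure was 48 h at 37 °C, 5% CO2. Cells were fixed with cold TCA (final 10%, 4 °C, 60 min), stained with SRB and read at 515 nm. Percent growth was taken relative to T0 and untreated control; negative values denote cell kill.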
# OVCAR-8 = assay: Growth inhibition of human OVCAR8 cells assessed as cell growth at 10 uM after 48 hrs by sulforhodamine B assay; settings: OVCAR-8, 48 h, read-out: Activity; procedure, shortened: as §1
# IGROV-1 = assay: Growth inhibition of human IGROV1 cells assessed as cell growth at 10 uM after 48 hrs by sulforhodamine B assay; settings: IGROV-1, 48 h, read-out: Activity; procedure, shortened: as §2
# SK-MEL-5 = assay: Growth inhibition of human SK-MEL-5 cells assessed as cell growth at 10 uM after 48 hrs by sulforhodamine B assay; settings: SK-MEL-5, 48 h, read-out: Activity; procedure, shortened: as §1
# SK-MEL-28 = assay: Growth inhibition of human SK-MEL-28 cells assessed as cell growth at 10 uM after 48 hrs by sulforhodamine B assay; settings: SK-MEL-28, 48 h, read-out: Activity; procedure, shortened: as §1
# LOX IMVI = assay: Growth inhibition of human LOXIMVI cells assessed as cell growth at 10 uM after 48 hrs by sulforhodamine B assay; settings: read-out: Activity; procedure, shortened: as §2
# SNB-75 = assay: Growth inhibition of human SNB75 cells assessed as cell growth at 10 uM after 48 hrs by sulforhodamine B assay; settings: SNB-75, 48 h, read-out: Activity; procedure, shortened: as §3
# SF-268 = assay: Growth inhibition of human SF268 cells assessed as cell growth at 10 uM after 48 hrs by sulforhodamine B assay; settings: SF-268, 48 h, read-out: Activity; procedure, shortened: as §1
# NCI-H23 = assay: Growth inhibition of human NCI-H23 cells assessed as cell growth at 10 uM after 48 hrs by sulforhodamine B assay; settings: NCI-H23, 48 h, read-out: Activity; procedure, shortened: as §1
# CCRF-CEM [2] = assay: Growth inhibition of human CCRF-CEM cells assessed as cell growth at 10 uM after 48 hrs by sulforhodamine B assay; settings: read-out: Activity; procedure, shortened: as §2
# MDA-MB-231 [3] = assay: Growth inhibition of human MDA-MB-231 cells after 48 hrs by sulforhodamine B assay; settings: MDA-MB-231, 48 h
# Procedure, shortened: (§4)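 NCI-60 panel cells grown in RPMI 1640 with 5% FBS and 2 mM L-glutamine, seeded at 5000–40,000 cells/well and preincubated 24 h. Five 10-fold dilutions (0.001–100 µM) from DMSO stocks were added for 48 h at 37 °C. Adherent cells were fixed with cold TCA (10% final) for 60 min at 4 °C, stained with 0.4% SRB, and read at 515 nm. GI50 was set where 100×(T−T0)/(C−T0)=50.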
# UO-31 = assay: Growth inhibition of human UO31 cells after 48 hrs by sulforhodamine B assay; settings: UO-31, 48 h
# Procedure, shortened: (§5)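 NCI-60 five-dose screen. Cells were grown in RPMI 1640 with 5% FBS and 2 mM L-glutamine, plated at 5000–40,000 cells/well and incubated 24 h before dosing, with T0 plates TCA-fixed. DMSO stocks were diluted to doses of […] and exposed 48 h at 37 °C, 5% CO2. Cells were fixed with cold TCA (final 10%, 60 min, 4 °C), stained with 0.4% SRB in 1% acetic acid for 10 min, solubilized in 10 mM trizma base and read at 515 nm. GI50 is where 100×(T−T0)/(C−T0)=50.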
# CAKI-1 = assay: Growth inhibition of human CAKI-1 cells after 48 hrs by sulforhodamine B assay; settings: CAKI-1, 48 h
# Procedure, shortened: (§6)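 NCI-60 screen: cells in RPMI 1640 with 5% FBS and 2 mM glutamine, 5000–40,000 cells/well, preincubated 24 h. Five concentrations (10-fold dilutions; 100 to 0.001 µM) applied for 48 h at 37 °C. TCA fixation, SRB stain, absorbance at 515 nm. Time-zero plates included; GI50 where 100×(T−T0)/(C−T0)=50.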
# SK-MEL-2 = assay: Growth inhibition of human SK-MEL-2 cells after 48 hrs by sulforhodamine B assay; settings: SK-MEL-2, 48 h; procedure, shortened: as §4
# SNB-19 = assay: Growth inhibition of human SNB19 cells after 48 hrs by sulforhodamine B assay; settings: SNB-19, 48 h; procedure, shortened: as §5
# KM12 = assay: Growth inhibition of human KM12 cells after 48 hrs by sulforhodamine B assay; settings: KM12, 48 h; procedure, shortened: as §6
# NCI-H522 = assay: Growth inhibition of human NCI-H522 cells after 48 hrs by sulforhodamine B assay; settings: NCI-H522, 48 h; procedure, shortened: as §4
# SR = assay: Growth inhibition of human SR cells after 48 hrs by sulforhodamine B assay
# Procedure, shortened: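 Suspension leukemia line in RPMI 1640 with 5% FBS and 2 mM L-glutamine, NCI-60 five-dose format ([…]), 48 h at 37 °C. Settled cells were fixed with 80% TCA (final 16%), stained with SRB and read at 515 nm. GI50 is where 100×(T−T0)/(C−T0)=50, with T0 measured at dosing.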
# RPMI-8226 = assay: Growth inhibition of human RPMI8226 cells after 48 hrs by sulforhodamine B assay; settings: RPMI-8226, 48 h
# Procedure, shortened: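 NCI-60 suspension lines in RPMI 1640 with 5% FBS and 2 mM L-glutamine, preincubated 24 h. A five-concentration 10-fold series (0.001–100 µM) was given for 48 h at 37 °C. Settled cells were fixed with 80% TCA (16% final), stained with SRB, and read at 515 nm. GI50 was taken where 100×(T−T0)/(C−T0)=50, with T0 plates fixed at drug addition.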
# CCRF-CEM [4] = assay: Growth inhibition of human CCRF-CEM cells after 48 hrs by sulforhodamine B assay; procedure, shortened: as §6
Compound,growth at 10 µM (MDA-MB-231 [1]) [%],growth at 10 µM (DU-145) [%],growth at 10 µM (SN12C) [%],growth at 10 µM (OVCAR-8) [%],growth at 10 µM (IGROV-1) [%],growth at 10 µM (SK-MEL-5) [%],growth at 10 µM (SK-MEL-28) [%],growth at 10 µM (LOX IMVI) [%],growth at 10 µM (SNB-75) [%],growth at 10 µM (SF-268) [%],growth at 10 µM (NCI-H23) [%],growth at 10 µM (CCRF-CEM [2]) [%],GI50 (MDA-MB-231 [3]) [µM],GI50 (UO-31) [µM],GI50 (CAKI-1) [µM],GI50 (SK-MEL-2) [µM],GI50 (SNB-19) [µM],GI50 (KM12) [µM],GI50 (NCI-H522) [µM],GI50 (SR) [µM],other results
CC(C)=CCC/C(C)=C/CC/C(C)=C/CC[C@]1(C)CCc2c3c(cc(C)c2O1)OCN(CCCO)C3,10.6,-13.6,11.7,-77.7,-6.58,57.5,-50.7,-89.8,33.9,-78.5,51.9,28.6,1.63,1.47,2.33,2.27,1.64,2.1,1.79,1.04,GI50 (RPMI-8226): 2.16 µM; GI50 (CCRF-CEM [4]): 2.59 µM
CC(C)=CCC/C(C)=C/CC/C(C)=C/CC[C@]1(C)CCc2c3c(c(C)c(C)c2O1)OCN(CCCCCO)C3,55,99.6,78.5,69,63.7,108,99.7,40.2,70,75.9,94.5,54.9,5.87,4.64,5.33,7.47,5.99,7.41,7.08,4,GI50 (RPMI-8226): 9.91 µM; GI50 (CCRF-CEM [4]): 7.83 µM

# From ChEMBL document CHEMBL2380254, “Optimization of tocotrienols as antiproliferative and antimigratory leads” (Eur J Med Chem, 2013)
